According to ChEMBL document CHEMBL2434966, “Novel N-4-piperazinyl-ciprofloxacin-chalcone hybrids: synthesis, physicochemical properties, anticancer and topoisomerase I and II inhibitory activity” (Eur J Med Chem, 2013):

How the values were obtained:
SF-295 = test: Growth inhibition of human SF295 cells assessed as cell growth at 10^-5 M after 48 hrs by sulforhodamine B assay; assay type: functional; conditions: SF-295, 48 h, read-out: Activity
Outline: (§1)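 NCI 60-cell-line primary one-dose screen. Cells were exposed to a single 10^-5 M concentration for 48 h. The end point was sulforhodamine B protein staining, read spectrophotometrically. Results are reported as percent growth of treated cells relative to untreated control cells.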

MOLT-4 [1] = test: Growth inhibition of human MOLT4 cells assessed as cell growth at 10^-5 M after 48 hrs by sulforhodamine B assay; assay type: functional; conditions: MOLT-4, 48 h, read-out: Activity; outline: as §1
[2] = Octanol-phosphate buffer partition coefficient, log P of the compound after 5 hrs by shake-flask method; assay type: physicochemical
Outline: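 Shake-flask method: 100 µL of 0.2 mg/mL stock diluted into 1.9 mL phosphate buffer pH 7.4 plus 2 mL mutually saturated n-octanol, protected from light. Vortexed 3 min, shaken 5 h at 25 °C. Both phases assayed by UV at 272 nm; log P = log([octanol]/[aqueous]), run in triplicate.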

ACHN [3] = test: Growth inhibition of human ACHN cells after 48 hrs by sulforhodamine B assay; assay type: functional; conditions: for CC50: read-out: LC50 (the source's name)
Outline: (§2)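 NCI 60-panel five-dose test at 10-fold dilutions, 10^-4 to 10^-8 M, with 48 h continuous exposure and SRB protein read-out. Percent growth derived from time-zero, untreated-control and treated absorbances. GI50 is the concentration where [(Ti-Tz)/(C-Tz)]×100 = 50. TGI is taken at Ti = Tz. LC50 is taken at [(Ti-Tz)/Tz]×100 = -50.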

DU-145 = test: Growth inhibition of human DU145 cells after 48 hrs by sulforhodamine B assay; assay type: functional; conditions: DU-145, 48 h; outline: as §2
SK-OV-3 = test: Growth inhibition of human SKOV3 cells after 48 hrs by sulforhodamine B assay; assay type: functional; conditions: SK-OV-3, 48 h
Outline: (§3)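 NCI five-dose screen on the full 60-cell-line panel. Cells were given 10-fold dilutions from 10^-4 to 10^-8 M with continuous 48 h exposure, and growth was read by SRB staining. Percent growth was taken from time-zero, control and treated absorbances. GI50, TGI and LC50 were then derived, the GI50 being the concentration that gives a 50% lower net protein increase than control.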

RXF 393 = test: Growth inhibition of human RXF393 cells after 48 hrs by sulforhodamine B assay; assay type: functional; conditions: RXF 393, 48 h; for CC50: read-out: LC50 (the source's name); outline: as §3
MDA-MB-231 [4] = test: Growth inhibition of human MDA-MB-231 cells assessed as cell growth at 10^-5 M after 48 hrs by sulforhodamine B assay; assay type: functional; conditions: MDA-MB-231, 48 h, read-out: Activity; outline: as §1
RPMI-8226 [5] = test: Growth inhibition of human RPMI8226 cells assessed as cell growth at 10^-5 M after 48 hrs by sulforhodamine B assay; assay type: functional; conditions: RPMI-8226, 48 h, read-out: Activity; outline: as §1
UACC-257 = test: Growth inhibition of human UACC257 cells after 48 hrs by sulforhodamine B assay; assay type: functional; conditions: UACC-257, 48 h; for CC50: read-out: LC50 (the source's name)
Outline: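 NCI 60-cell panel, five concentrations (10-fold dilutions, 0.01–100 µM), 48 h continuous exposure; SRB protein stain read spectrophotometrically. Percent growth from time-zero, untreated-control and treated absorbances. GI50 is the concentration giving 50% lower net protein increase than control. Values beyond the tested range are reported as more or less than the highest or lowest concentration.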

HT-29 = test: Growth inhibition of human HT-29 cells after 48 hrs by sulforhodamine B assay; assay type: functional; conditions: HT-29, 48 h; for CC50: read-out: LC50 (the source's name); outline: as §2
SF-268 = test: Growth inhibition of human SF268 cells after 48 hrs by sulforhodamine B assay; assay type: functional; conditions: SF-268, 48 h; for CC50: read-out: LC50 (the source's name); outline: as §3
RPMI-8226 [6] = test: Growth inhibition of human RPMI8226 cells after 48 hrs by sulforhodamine B assay; assay type: functional; conditions: RPMI-8226, 48 h; for CC50: read-out: LC50 (the source's name); outline: as §3
[7] = Growth inhibition of human NCI-ADR-RES cells assessed as cell growth at 10^-5 M after 48 hrs by sulforhodamine B assay; assay type: functional; conditions: read-out: Activity; outline: as §1
OVCAR-3 = test: Growth inhibition of human OVCAR3 cells after 48 hrs by sulforhodamine B assay; assay type: functional; conditions: OVCAR-3, 48 h; for CC50: read-out: LC50 (the source's name); outline: as §3
[8] = Growth inhibition of human Hs 578T cells after 48 hrs by sulforhodamine B assay; assay type: functional; conditions: for CC50: read-out: LC50 (the source's name); outline: as §2
KM12 = test: Growth inhibition of human KM12 cells after 48 hrs by sulforhodamine B assay; assay type: functional; conditions: KM12, 48 h; for CC50: read-out: LC50 (the source's name); outline: as §2
HOP-62 = test: Growth inhibition of human HOP62 cells assessed as cell growth at 10^-5 M after 48 hrs by sulforhodamine B assay; assay type: functional; conditions: HOP-62, 48 h, read-out: Activity
Outline: (§4)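 NCI 60-cell-line primary screen. Single concentration of 10^-5 M, 48 h incubation. End point by sulforhodamine B protein staining read spectrophotometrically. Reported as percent growth of treated cells relative to untreated control cells.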

[9] = Growth inhibition of human HCC2998 cells assessed as cell growth at 10^-5 M after 48 hrs by sulforhodamine B assay; assay type: functional; conditions: HCC 2998, 48 h, read-out: Activity; outline: as §4
M14 = test: Growth inhibition of human M14 cells assessed as cell growth at 10^-5 M after 48 hrs by sulforhodamine B assay; assay type: functional; conditions: M14, 48 h, read-out: Activity; outline: as §4
ACHN [10] = test: Growth inhibition of human ACHN cells assessed as cell growth at 10^-5 M after 48 hrs by sulforhodamine B assay; assay type: functional; conditions: read-out: Activity; outline: as §4
PC-3 = test: Growth inhibition of human PC3 cells after 48 hrs by sulforhodamine B assay; assay type: functional; conditions: PC-3, 48 h; outline: as §3
BT-549 = test: Growth inhibition of human BT549 cells assessed as cell growth at 10^-5 M after 48 hrs by sulforhodamine B assay; assay type: functional; conditions: BT-549, 48 h, read-out: Activity; outline: as §4
CCRF-CEM = test: Growth inhibition of human CCRF-CEM cells assessed as cell growth at 10^-5 M after 48 hrs by sulforhodamine B assay; assay type: functional; conditions: read-out: Activity; outline: as §4
MDA-MB-231 [11] = test: Growth inhibition of human MDA-MB-231 cells after 48 hrs by sulforhodamine B assay; assay type: functional; conditions: MDA-MB-231, 48 h; outline: as §2
[12] = Growth inhibition of human NCI-ADR-RES cells after 48 hrs by sulforhodamine B assay; assay type: functional; conditions: for CC50: read-out: LC50 (the source's name); outline: as §3
MOLT-4 [13] = test: Growth inhibition of human MOLT4 cells after 48 hrs by sulforhodamine B assay; assay type: functional; conditions: MOLT-4, 48 h; for CC50: read-out: LC50 (the source's name); outline: as §3

## O=C(CN1CCN(c2cc3c(cc2F)c(=O)c(C(=O)O)cn3C2CC2)CC1)Nc1ccc(C(=O)/C=C/c2ccccc2)cc1
SF-295
  growth at 10 µM: 15.2%
MOLT-4 [1]
  growth at 10 µM: 19%
[2]
  logP at 5 h: 1.29
ACHN [3]
  GI50: 3.3 µM
  TGI: 31.9 µM
  CC50: > 100 µM
DU-145
  GI50: 3.74 µM
  LC50 (concentration killing 50% of starting cells): > 100 µM
  TGI: > 100 µM
SK-OV-3
  GI50: 27.3 µM
  LC50: > 100 µM
  TGI: > 100 µM
RXF 393
  GI50: 2.5 µM
  TGI: > 100 µM
  CC50: > 100 µM
MDA-MB-231 [4]
  growth at 10 µM: 55.1%
RPMI-8226 [5]
  growth at 10 µM: 2.45%
UACC-257
  GI50: 3.9 µM
  TGI: 90.8 µM
  CC50: > 100 µM
HT-29
  GI50: 2.99 µM
  TGI: 10.3 µM
  CC50: > 100 µM
SF-268
  GI50: 4.13 µM
  TGI: > 100 µM
  CC50: > 100 µM
RPMI-8226 [6]
  GI50: 2.52 µM
  TGI: 6.73 µM
  CC50: > 100 µM
[7]
  growth at 10 µM: 93.5%
OVCAR-3
  GI50: 3.64 µM
  TGI: > 100 µM
  CC50: > 100 µM
[8]
  GI50: 4.99 µM
  TGI: > 100 µM
  CC50: > 100 µM
KM12
  GI50: 4.11 µM
  TGI: > 100 µM
  CC50: > 100 µM
HOP-62
  growth at 10 µM: 59.4%
[9]
  growth at 10 µM: 70.1%
M14
  growth at 10 µM: 31.9%
ACHN [10]
  growth at 10 µM: 40%
PC-3
  GI50: 3.16 µM
  LC50: > 100 µM
  TGI: > 100 µM
BT-549
  growth at 10 µM: 9.61%
CCRF-CEM
  growth at 10 µM: 15.2%
MDA-MB-231 [11]
  GI50: 1.84 µM
  LC50 (50% lethal concentration): > 100 µM
  TGI: 5.13 µM
[12]
  GI50: 9.75 µM
  TGI: > 100 µM
  CC50: > 100 µM
MOLT-4 [13]
  GI50: 5.13 µM
  TGI: > 100 µM
  CC50: > 100 µM

## COc1cc(/C=C/C(=O)c2ccc(NC(=O)CN3CCN(c4cc5c(cc4F)c(=O)c(C(=O)O)cn5C4CC4)CC3)cc2)cc(OC)c1OC
SF-295
  growth at 10 µM: -27.2%
MOLT-4 [1]
  growth at 10 µM: -1.1%
[2]
  logP at 5 h: 0.753
ACHN [3]
  GI50: 0.45 µM
  TGI: 7.09 µM
  CC50: > 100 µM
DU-145
  GI50: 0.67 µM
  LC50 (concentration killing 50% of starting cells): > 100 µM
  TGI: > 100 µM
SK-OV-3
  GI50: 3.57 µM
  LC50: > 100 µM
  TGI: > 100 µM
RXF 393
  GI50: 0.34 µM
  TGI: 1.06 µM
  CC50: 3.47 µM
MDA-MB-231 [4]
  growth at 10 µM: 27.6%
RPMI-8226 [5]
  growth at 10 µM: -18.8%
UACC-257
  GI50: 1.42 µM
  TGI: 65.4 µM
  CC50: > 100 µM
HT-29
  GI50: 0.23 µM
  TGI: 0.63 µM
  CC50: 9.13 µM
SF-268
  GI50: 1.06 µM
  TGI: 61.2 µM
  CC50: > 100 µM
RPMI-8226 [6]
  GI50: 0.29 µM
  TGI: 0.77 µM
  CC50: > 100 µM
[7]
  growth at 10 µM: 98.2%
OVCAR-3
  GI50: 0.29 µM
  TGI: 0.92 µM
  CC50: 9.04 µM
[8]
  GI50: 53.8 µM
  TGI: > 100 µM
  CC50: > 100 µM
KM12
  GI50: 0.53 µM
  TGI: 3.17 µM
  CC50: > 100 µM
HOP-62
  growth at 10 µM: 4.38%
[9]
  growth at 10 µM: -11.6%
M14
  growth at 10 µM: -14.1%
ACHN [10]
  growth at 10 µM: 10.8%
PC-3
  GI50: 0.56 µM
  LC50: > 100 µM
  TGI: > 100 µM
BT-549
  growth at 10 µM: -86.7%
CCRF-CEM
  growth at 10 µM: -13.7%
MDA-MB-231 [11]
  GI50: 0.51 µM
  LC50 (50% lethal concentration): > 100 µM
[12]
  GI50: 57.6 µM
  TGI: > 100 µM
  CC50: > 100 µM
MOLT-4 [13]
  GI50: 0.31 µM
  CC50: > 100 µM
